In ChEMBL document CHEMBL3875209, “Synthesis and biological evaluation of cis-restricted triazole/tetrazole mimics of combretastatin-benzothiazole hybrids as tubulin polymerization inhibitors and apoptosis inducers” (Bioorg Med Chem, 2017):
Active and inactive are the calls of the source. No cut-off for these calls is given here.

Key:
[1] = Antiproliferative activity against human DU145 cells after 48 hrs by MTT assay; assay type: functional, cell-based; settings: DU-145, 48 h
Summary of the method: (§1)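 MTT assay. Cells seeded in DMEM with 10% FBS and left 24 h at 37 °C in CO2 before compound treatment for 48 h. MTT (5 mg/mL stock) added for 4 h, formazan dissolved in DMSO, absorbance read at 570 nm. IC50 taken as the mean of three independent experiments.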

[2] = Antiproliferative activity against human HeLa cells after 48 hrs by MTT assay; assay type: functional, cell-based; summary of the method: as §1
[3] = Antiproliferative activity against human A549 cells after 48 hrs by MTT assay; assay type: functional, cell-based; settings: A549, 48 h; summary of the method: as §1
[4] = Antiproliferative activity against human HepG2 cells after 48 hrs by MTT assay; assay type: functional, cell-based; settings: HepG2, 48 h; summary of the method: as §1
[5] = Antiproliferative activity against human MCF7 cells after 48 hrs by MTT assay; assay type: functional, cell-based; settings: MCF7, 48 h; summary of the method: as §1
[6] = Cell cycle arrest in human A549 cells assessed as accumulation at S phase at 50 nM after 48 hrs by propidium iodide staining based flow cytometry (reference value: 9.4%); assay type: functional
Summary of the method: (§2)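 A549 cells exposed for 48 h at 50 or 100 nM. Cells harvested, washed in PBS, fixed in ice-cold 70% ethanol and stained with propidium iodide. Phase distribution (G0/G1, S, G2/M) measured by flow cytometry against untreated cells.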

[7] = Cell cycle arrest in human A549 cells assessed as accumulation at G2/M phase at 50 nM after 48 hrs by propidium iodide staining based flow cytometry (reference value: 12.1%); assay type: functional; summary of the method: as §2
[8] = Cell cycle arrest in human A549 cells assessed as accumulation at G0/G1 phase at 100 nM after 48 hrs by propidium iodide staining based flow cytometry (reference value: 78.5%); assay type: functional; summary of the method: as §2
[9] = Cell cycle arrest in human A549 cells assessed as accumulation at S phase at 100 nM after 48 hrs by propidium iodide staining based flow cytometry (reference value: 9.4%); assay type: functional; summary of the method: as §2
Sus scrofa = organism: Sus scrofa; experiment: Inhibition of porcine brain tubulin polymerization at 3 uM in presence of GTP by fluorescence assay relative to control
Summary of the method: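 Fluorescence-reporter tubulin polymerization kit: PEM buffer with […], compound at 3 µM final, CA-4 as positive control. Fluorescence followed at ex 360/em 420 nm for 1 h at 37 °C. Mean ± SD of two experiments run in triplicate.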

[10] = Inhibition of porcine brain tubulin polymerization in presence of GTP by fluorescence assay; parameters: species or system Sus scrofa
Summary of the method: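 Tubulin polymerization IC50: compounds preincubated with tubulin at 0.5, 1, 2, 3 and 5 µM. Reactions in PEM buffer with […], polymerization followed by reporter fluorescence at ex 360/em 420 nm, with CA-4 as reference.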

A549 [11] = experiment: Inhibition of alpha-tubulin polymerization in human A549 cells assessed as disruption of microtubule organization at 50 nM after 48 hrs by FITC/DAPI staining based immunofluorescence microscopic assay; assay type: cell-based
Summary of the method: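 A549 cells on coverslips treated at 50 nM for 48 h. Fixed in 3.5% formaldehyde/PBS, permeabilized with Triton X-100/Tween-20, blocked in 2% BSA. Anti-tubulin primary (1:200, 4 h) and FITC anti-mouse secondary (1:500, 1 h), DAPI mounting, confocal imaging.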

A549 [12] = experiment: Inhibition of alpha-tubulin polymerization in human A549 cells assessed as increase in soluble tubulin fraction at 1 uM after 48 hrs by Western blot method; assay type: cell-based
Summary of the method: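 A549 cells (1 × 10⁵/well) treated at 1 µM for 48 h alongside DMSO, CA-4 and paclitaxel controls. Soluble fraction released with warm Pipes-KOH pH 6.8/Triton lysis buffer (3 min, 30 °C); insoluble fraction taken in Laemmli buffer. Both fractions blotted on SDS-10% PAGE with anti-α-tubulin and ECL detection.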

Homo sapiens = organism: Homo sapiens; experiment: Inhibition of colchicine binding to tubulin (unknown origin) at 5 to 20 uM after 60 mins by fluorescence assay
Summary of the method: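 Tubulin (3 µM) incubated with compound at 5–20 µM, with and without colchicine (3 µM), in 30 mM Tris for 60 min at 37 °C. Fluorescence read at ex 350/em 435 nm. Tris blank and the colchicine-free signal were subtracted, and values normalized to DMSO. CA-4 and vinblastine served as controls.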

A549 [13] = experiment: Induction of apoptosis in human A549 cells assessed as nuclei condensation at 50 nM after 48 hrs by Hoechst 33258 staining based fluorescence microscopic analysis; assay type: functional, cell-based
Summary of the method: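 A549 cells (5 × 10⁴/well) allowed to adhere 48 h, then treated at 50 nM for 48 h at 37 °C. Fixed in 4% paraformaldehyde at 4 °C for 10 min and stained with Hoechst 33258 (5 µg/mL) for 30 min at room temperature. Nuclear condensation scored by fluorescence microscopy (ex 350/em 460 nm, 10X).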

A549 [14] = experiment: Induction of apoptosis in human A549 cells assessed as live cells at 100 nM after 48 hrs by Annexin-V FITC/propidium iodide staining based flow cytometry (reference value: 94.2%); assay type: functional
A549 [15] = experiment: Induction of apoptosis in human A549 cells assessed as early apoptotic cells at 100 nM after 48 hrs by Annexin-V FITC/propidium iodide staining based flow cytometry (reference value: 5.2%); assay type: functional
A549 [16] = experiment: Induction of apoptosis in human A549 cells assessed as late apoptotic cells at 100 nM after 48 hrs by Annexin-V FITC/propidium iodide staining based flow cytometry (reference value: 0.6%); assay type: functional
A549 [17] = experiment: Induction of apoptosis in human A549 cells assessed as necrotic cells at 100 nM after 48 hrs by Annexin-V FITC/propidium iodide staining based flow cytometry (reference value: 0.1%); assay type: functional
A549 [18] = experiment: Induction of mitochondrial membrane potential loss in human A549 cells at 100 nM after 48 hrs by JC-1 staining based flow cytometry (reference value: 3.8%); assay type: functional
A549 [19] = experiment: Induction of mitochondrial membrane potential loss in human A549 cells assessed as intact mitochondrial membrane at 100 nM after 48 hrs by JC-1 staining based flow cytometry (reference value: 95.9%); assay type: functional
A549 [20] = experiment: Induction of ROS generation in human A549 cells at 100 nM after 48 hrs by DCFDA staining based flow cytometry (reference value: 4.4%); assay type: functional
[21] = Cell cycle arrest in human A549 cells assessed as accumulation at G0/G1 phase at 50 nM after 48 hrs by propidium iodide staining based flow cytometry (reference value: 78.5%); assay type: functional; summary of the method: as §2
[22] = Cell cycle arrest in human A549 cells assessed as accumulation at G2/M phase at 100 nM after 48 hrs by propidium iodide staining based flow cytometry; assay type: functional; summary of the method: as §2
[23] = Cell cycle arrest in human A549 cells assessed as accumulation at G2/M phase after 48 hrs by propidium iodide staining based flow cytometry; assay type: functional; summary of the method: as §2
A549 [24] = experiment: Induction of apoptosis in human A549 cells after 48 hrs by Annexin-V FITC/propidium iodide staining based flow cytometry; assay type: functional, cell-based
A549 [25] = experiment: Induction of apoptosis in human A549 cells assessed as live cells at 50 nM after 48 hrs by Annexin-V FITC/propidium iodide staining based flow cytometry (reference value: 94.2%); assay type: functional
A549 [26] = experiment: Induction of apoptosis in human A549 cells assessed as early apoptotic cells at 50 nM after 48 hrs by Annexin-V FITC/propidium iodide staining based flow cytometry (reference value: 5.2%); assay type: functional
A549 [27] = experiment: Induction of apoptosis in human A549 cells assessed as late apoptotic cells at 50 nM after 48 hrs by Annexin-V FITC/propidium iodide staining based flow cytometry (reference value: 0.6%); assay type: functional
A549 [28] = experiment: Induction of apoptosis in human A549 cells assessed as necrotic cells at 50 nM after 48 hrs by Annexin-V FITC/propidium iodide staining based flow cytometry (reference value: 0.1%); assay type: functional
[29] = Depolarization of mitochondrial membrane potential in human A549 cells after 48 hrs by JC-1 staining based flow cytometry; assay type: functional, cell-based
A549 [30] = experiment: Induction of mitochondrial membrane potential loss in human A549 cells at 50 nM after 48 hrs by JC-1 staining based flow cytometry (reference value: 3.8%); assay type: functional
A549 [31] = experiment: Induction of mitochondrial membrane potential loss in human A549 cells assessed as intact mitochondrial membrane at 50 nM after 48 hrs by JC-1 staining based flow cytometry (reference value: 95.9%); assay type: functional
A549 [32] = experiment: Induction of ROS generation in human A549 cells at 50 nM after 48 hrs by DCFDA staining based flow cytometry (reference value: 4.4%); assay type: functional
A549 [33] = experiment: Induction of apoptosis in human A549 cells assessed as increase in caspase-3 expression at 50 nM after 48 hrs by Western blot method; assay type: functional, cell-based
Summary of the method: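 Caspase-3 western blot of A549 lysates after 48 h at 50 nM. Proteins extracted in RIPA buffer, 50 µg per lane on 10% SDS-PAGE, transferred to PVDF and blocked with BSA. Primary antibody incubated 24 h, HRP secondary 1 h, chemiluminescent detection, with β-actin as loading control.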

| inhibition (Sus scrofa) | IC50 [10] | inhibition (Homo sapiens) | Compound | IC50 [1] | IC50 [2] | IC50 [3] | IC50 [4] | IC50 [5] | Activity [6] | Activity [7] | Activity [8] | Activity [9] | inhibition (A549 [11]) | inhibition (A549 [12]) | Activity (A549 [13]) | Activity (A549 [14]) | Activity (A549 [15]) | Activity (A549 [16]) | Activity (A549 [17]) | Activity (A549 [18]) | also measured |
| --- | --- | --- | --- | --- | --- | --- | --- | --- | --- | --- | --- | --- | --- | --- | --- | --- | --- | --- | --- | --- | --- |
| 74.4% | 1 µM | Active | COc1cc(-c2nncn2-c2ccc(-c3nc4ccc(F)cc4s3)cc2C)cc(OC)c1OC | 0.28 µM | 0.15 µM | 0.048 µM | 0.3 µM | 1.41 µM | 14.7% | 25.1% | 19.8% | 15.4% | Active | Active | Active | 63.9% | 27.2% | 8.2% | 0.7% | 22.2% | Activity [21]: 60.6%; Activity [22]: 65.5%; Activity [23]: Dose-dependent effect; Activity (A549 [24]): Dose-dependent effect; Activity (A549 [25]): 78.3%; Activity (A549 [26]): 15.1%; Activity (A549 [27]): 5.8%; Activity (A549 [28]): 0.8%; Activity [29]: Dose-dependent effect; Activity (A549 [19]): 74.4%; Activity (A549 [30]): 12.8%; Activity (A549 [31]): 85.2%; Activity (A549 [20]): 20.9%; Activity (A549 [32]): 10.4%; Activity (A549 [33]): Active |
| 72.9% | 1.67 µM | Active | COc1ccc2nc(-c3ccc(-n4cnnc4-c4cc(OC)c(OC)c(OC)c4)c(C)c3)sc2c1 | 0.48 µM | 0.16 µM | 0.054 µM | 0.67 µM | 1.13 µM | 10.6% | 25.9% | 21.5% | 17.6% | Active | Active | Active | 66% | 23.7% | 9.2% | 1.1% | 16.9% | Activity [21]: 63.7%; Activity [22]: 59.5%; Activity [23]: Dose-dependent effect; Activity (A549 [24]): Dose-dependent effect; Activity (A549 [25]): 77.3%; Activity (A549 [26]): 13.5%; Activity (A549 [27]): 8.1%; Activity (A549 [28]): 1.1%; Activity [29]: Dose-dependent effect; Activity (A549 [19]): 80.5%; Activity (A549 [30]): 11%; Activity (A549 [31]): 87.2%; Activity (A549 [20]): 12.3%; Activity (A549 [32]): 6.8%; Activity (A549 [33]): Active |

| Compound | inhibition (Sus scrofa) | IC50 [10] | inhibition (Homo sapiens) | IC50 [1] | IC50 [2] | IC50 [3] | IC50 [4] | IC50 [5] | Activity [6] | Activity [7] | Activity [8] | Activity [9] | inhibition (A549 [11]) | inhibition (A549 [12]) | Activity (A549 [13]) | Activity (A549 [14]) | Activity (A549 [15]) | Activity (A549 [16]) | Activity (A549 [17]) | Activity (A549 [18]) | also measured |
| --- | --- | --- | --- | --- | --- | --- | --- | --- | --- | --- | --- | --- | --- | --- | --- | --- | --- | --- | --- | --- | --- |
| COc1ccc(/C=C\c2cc(OC)c(OC)c(OC)c2)cc1O [COMBRETASTATIN A4] | 73.2% | 1.6 µM | Active | 0.069 µM | 0.005 µM | 0.058 µM | 0.009 µM | 0.043 µM | 12.6% | 31.3% | 26.1% | 15.9% | Active | Active | Active | 60.8% | 24.2% | 13.3% | 1.7% | 21.8% | Activity (A549 [19]): 74.9%; Activity (A549 [20]): 18% |
